Results from article PMC2804273 (Journal of Medicinal Chemistry, 2009).

Tested on: BSF T. brucei brucei strain Lister 427
Test: Alamar blue viability test, cytotoxicity against cultured parasites
Format: cell-based, Trypanosoma brucei brucei
Settings: ED50 determined in the presence of sub-ED50 MTX (0.5-2.5 μM)
In short: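 Bloodstream-form T. brucei brucei Lister 427, grown at 37 °C and 5% CO2 in HMI-9 with 10% fetal calf serum, high folate left unreduced, and neomycin pressure to keep T7 polymerase and tetracycline repressor. […] Values are mean ± std dev (n = 4). Synergy was judged by comparing the area under the slope with half the product of the two ED50 values.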

| Compound | Interaction in combination with MTX (synergy) |
| --- | --- |
| N#Cc1c(-c2ccc3c(c2)OCO3)[nH]c2nc(N)[nH]c(=O)c12 [compound 13] | acts synergistically |
| CCc1nc(N)nc(N)c1-c1ccc(Cl)cc1 [PYR, pyrimethamine] | does not act synergistically |
